Tests used:
[1] = molecular target: Delta-type opioid receptor (Mus musculus) (UniProt P32300); experiment: Antagonistic activity expressed as IC50 ratio against DADLE-Opioid receptor delta 1 in smooth muscle preparations of mouse vas deferens(MVD); format: functional
Procedure, shortened: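 Electrically stimulated mouse vas deferens. The preparation was preincubated 15 min with test compound (100 nM) before challenge with the standard δ agonist DADLE. The ratio is DADLE IC50 with antagonist divided by control IC50 of DADLE alone (n ≥ 3).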

Mus musculus = species: Mus musculus; experiment: Agonist vas deferens(MVD); format: functional
Procedure, shortened: (§1)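 Electrically stimulated mouse vas deferens. Agonism read as a drop in twitch height. Compounds were first tested at 1 μM. Full agonists were then run at 4-6 concentrations to build a dose-response curve and give the IC50 for half-maximal response (n ≥ 3). Partial responders were reported as percent of maximal agonist response.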

Cavia porcellus [2] = species: Cavia porcellus; experiment: (§2) Agonist activity (ability to decrease the twitch height of the electrically stimulated smooth muscle) in electrically stimulated guinea pig ileum(GPI); format: functional, organism-based; conditions: Muscle tissue
Procedure, shortened: as §1, with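 “guinea pig ileum.” for “mouse vas deferens.”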

Cavia porcellus [3] = species: Cavia porcellus; experiment: Agonist activity (ability to decrease the twitch height of the electrically stimulated smooth muscle) in electrically stimulated guinea pig ileum (GPI); format: functional
Procedure, shortened: as §1, with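 “guinea pig ileum.” for “mouse vas deferens.”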

Cavia porcellus [4] = species: Cavia porcellus; experiment: Antagonist potency (Ke) was evaluated in guinea pig ileum(GPI); format: functional
Procedure, shortened: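 Antagonist potency came from IC50-ratio tests in which smooth muscle was preincubated 15 min with antagonist before agonist challenge.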

[5] = molecular target: Kappa-type opioid receptor (Cavia porcellus) (UniProt P41144); experiment: Antagonistic activity expressed as IC50 ratio against ethylketazocine (EK) Opioid receptor kappa 1 in smooth muscle preparations; format: functional
Procedure, shortened: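 Electrically stimulated guinea pig ileum. The preparation was preincubated 15 min with test compound (100 nM) before challenge with a standard agonist: morphine for μ, ethylketazocine for κ. The ratio is agonist IC50 with antagonist divided by control IC50 of agonist alone (n ≥ 3).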

Cavia porcellus [6] = species: Cavia porcellus; experiment: as §2; format: functional, Muscle tissue
Procedure, shortened: as §1, with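 “guinea pig ileum.” for “mouse vas deferens.”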

Kappa-type opioid receptor (Cavia porcellus), sequence (P41144 whole entry): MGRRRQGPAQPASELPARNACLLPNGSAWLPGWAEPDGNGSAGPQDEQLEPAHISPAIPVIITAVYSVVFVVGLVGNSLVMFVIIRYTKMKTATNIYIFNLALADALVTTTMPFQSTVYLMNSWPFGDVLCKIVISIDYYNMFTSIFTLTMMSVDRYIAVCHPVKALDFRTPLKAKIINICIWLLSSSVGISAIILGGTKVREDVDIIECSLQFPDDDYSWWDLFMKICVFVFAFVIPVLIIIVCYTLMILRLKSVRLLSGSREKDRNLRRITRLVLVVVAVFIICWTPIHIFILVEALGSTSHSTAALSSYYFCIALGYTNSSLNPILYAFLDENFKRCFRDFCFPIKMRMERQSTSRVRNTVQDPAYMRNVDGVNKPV
Delta-type opioid receptor (Mus musculus), sequence (P32300 whole entry): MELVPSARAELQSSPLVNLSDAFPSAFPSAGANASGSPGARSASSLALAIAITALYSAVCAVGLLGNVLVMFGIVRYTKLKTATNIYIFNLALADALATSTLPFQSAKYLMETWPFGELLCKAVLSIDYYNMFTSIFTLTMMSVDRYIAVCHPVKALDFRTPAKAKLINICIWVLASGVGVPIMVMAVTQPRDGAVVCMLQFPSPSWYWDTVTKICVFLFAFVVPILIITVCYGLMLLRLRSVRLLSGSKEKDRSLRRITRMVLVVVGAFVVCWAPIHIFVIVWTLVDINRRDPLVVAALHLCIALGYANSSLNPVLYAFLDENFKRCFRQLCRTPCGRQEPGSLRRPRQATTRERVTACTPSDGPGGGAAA

CN1CCC23c4c5ccc(O)c4O[C@H]2C(=O)C2(Cc4ccccc4C2)CC3C1C5 (some centres not stated)
IC50 ratio [1]: 0.85 | Max response (Mus musculus): 58.6% | IC50 (Cavia porcellus [2]): 153 nM

Oc1ccc2c3c1O[C@H]1c4[nH]c5ccccc5c4CC4C(C2)N(CC2CC2)CCC341 (some centres not stated)
Max response (Cavia porcellus [3]): 16.85% | Ke (Cavia porcellus [4]): 2.98 | IC50 ratio [1]: 34.6 | Max response (Mus musculus): 22.6% | IC50 ratio [5]: 1.64

Oc1ccc2c3c1O[C@H]1c4[nH]c5ccccc5c4C[C@@]4(O)[C@@H](C2)N(CC2CC2)CC[C@]314 [NALTRINDOLE]
Max response (Cavia porcellus [6]): 7.6% | Max response (Mus musculus): 37.1%

CN1CC[C@]23c4c5ccc(O)c4O[C@H]2C(=O)C2(Cc4ccccc4C2)C[C@@]3(O)[C@H]1C5 [SPIROINDANYLOXYMORPHONE]
Max response (Cavia porcellus [6]): 55% | IC50 ratio [5]: 1
